# In ChEMBL document CHEMBL1130035, “Aroyl(aminoacyl)pyrroles, a new class of anticonvulsant agents” (J Med Chem, 1997):
# Calls of active or inactive are those of the source. No cut-off for these calls is given here.
# Columns and labels:
# Rattus norvegicus [1] = experiment: Compound was tested for anticonvulsant activity by maximal electroshock seizure(MES) test in rat upon intraperitoneal administration; type: functional; details: ip
# [2] = (§1) Ratio of TD50/ED50; TI indicates Therapeutic index; details: read-out: TI
# In short: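 Protective index calculated as TD50 (rotorod, ip) divided by MES ED50 (ip), both in mg/kg.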
# Mus musculus [3] = experiment: Anticonvulsant activity in mouse maximal electroshock seizure test following i.p. administration.; type: functional; details: ip
# In short: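 Test agent given ip as a suspension at 30, 100 and 300 mg/kg to one to four mice, observed at 30 min and, in a separate test, at 4 h. Quantified values are ED50 (mg/kg) with 95% confidence limits.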
# [4] = (§2) Minimal motor impairment was measured in mouse by rotating rod test upon intraperitoneal administration; type: toxicity; details: in vivo, ip
# In short: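 Mouse rotorod (rotating rod) test for minimal motor impairment after ip dosing, run alongside the MES and scMET screens. Reported as TD50 (mg/kg) ip with 95% confidence limits.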
# [5] = Minimal motor impairment was measured in rat by overt evidence of ataxia upon intraperitoneal administration; details: in vivo, ip
# Mus musculus [6] = experiment: Ability to block seizures induced by bicuculline after intraperitoneal administration.; type: functional; details: ip
# Rattus norvegicus [7] = experiment: Minimal motor impairment was measured in rat by rotating rod test upon intraperitoneal administration; details: ip
# [8] = as §1
# Mus musculus [9] = experiment: as §2; details: ip
# Mus musculus [10] = experiment: Ability to block seizures induced by bicuculline after intraperitoneal administration; NA indicates not active; type: functional, organism-based
# [11] = Toxic dose was measured in mouse by rotating rod test; details: in vivo
# [12] = Ratio of TD50/ED50.; type: ADME; details: read-out: TI
# In short: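 Maximal electroshock seizure ED50 was determined with ip dosing and reported in mg/kg with 95% confidence limits. TD50 was determined ip by the rotating rod test for minimal motor impairment, and in some cases by overt ataxia. Protective index = TD50/ED50.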
# Mus musculus [13] = experiment: Effective dose was determined by Maximum Electroshock Seizure test after intraperitoneal dose in mouse; details: ip
# [14] = Toxic dose was measured in rat by rotating rod test.; details: in vivo
Compound,ED50 (Rattus norvegicus [1]),selectivity ratio [2],ED50 (Mus musculus [3]),TD50 [4],TD50 [5],further results
CCN(CC)CC(=O)c1c(C)c(C(=O)c2ccc(Cl)cc2)n(C)c1C,15.5 mg/kg,3.65,10.3 mg/kg,37.7 mg/kg,> 250 mg/kg,–
Cn1cc(C(=O)CN2CCCC2)cc1C(=O)c1cccc(Cl)c1.[O-][Cl+3]([O-])([O-])O,–,3.38,16.5 mg/kg,55.6 mg/kg,–,–
Cl.Cn1cc(C(=O)CN2CCOCC2)cc1C(=O)c1cccc(Cl)c1,72 mg/kg,2.96,37.4 mg/kg,110 mg/kg,> 500 mg/kg,–
Cc1c(C(=O)CN2CCOCC2)c(C)n(C)c1C(=O)c1ccc(Cl)cc1,–,2.66,87.6 mg/kg,233 mg/kg,–,–
Cn1cc(C(=O)CN2CCCCC2)cc1C(=O)c1ccc(Cl)cc1,8.4 mg/kg,3.05,24.4 mg/kg,74.2 mg/kg,342 mg/kg,–
Cc1c(C(=O)CN2CCCCC2)c(C)n(C)c1C(=O)c1ccc(Cl)cc1,28.1 mg/kg,4.73,23.9 mg/kg,113 mg/kg,> 500 mg/kg,ED50 (Mus musculus [6]): 25.2 mg/kg
Cn1cc(C(=O)c2ccc(Cl)cc2)cc1C(=O)CN1CCCCC1,–,2.36,59.7 mg/kg,141 mg/kg,–,–
O=C(CN1CCOCC1)c1c[nH]c(C(=O)c2ccc(Cl)cc2)c1,41 mg/kg,0.98,86.2 mg/kg,84.1 mg/kg,88 mg/kg,–
CCCC(CCC)C(=O)O [VALPROIC ACID],–,–,–,–,–,TD50 (Rattus norvegicus [7]): 859 mg/kg
NC(=O)N1c2ccccc2C=Cc2ccccc21 [CARBAMAZEPINE],36 mg/kg,–,9.9 mg/kg,–,–,selectivity ratio [8]: 4.93; TD50 (Mus musculus [9]): 47.8 mg/kg; ED50 (Mus musculus [10]): inactive
Cl.Cn1cc(C(=O)CN2CCCCCC2)cc1C(=O)c1ccc(Cl)cc1,22 mg/kg,1.67,27.5 mg/kg,46.1 mg/kg,> 500 mg/kg,–
O=C1NC(=O)C(c2ccccc2)(c2ccccc2)N1 [PHENYTOIN],–,–,–,–,–,TD50 [11]: 42.8 mg/kg; selectivity ratio [12]: 6.6; ED50 (Mus musculus [13]): 6.48 mg/kg; TD50 [14]: > 500 mg/kg
Cn1cc(C(=O)CN2CCCC2)cc1C(=O)c1ccc(Cl)cc1,17.9 mg/kg,4.89,49.1 mg/kg,240 mg/kg,> 500 mg/kg,–
CCN(CC)CC(=O)c1cc(C(=O)c2ccc(Cl)cc2)n(C)c1.Cl,19.3 mg/kg,2.81,–,40.5 mg/kg,> 500 mg/kg,–
Cc1c(C(=O)CN2CCCC2)c(C)n(C)c1C(=O)c1ccc(Cl)cc1,16.2 mg/kg,3.6,15.2 mg/kg,54.8 mg/kg,203 mg/kg,–
Cc1c(C(=O)CN2CCCC2)c(C)n(C)c1C(=O)c1ccc(Cl)cc1Cl.Cl,19 mg/kg,2.3,10.3 mg/kg,23.8 mg/kg,> 200 mg/kg,–
CCN(CC)CC(=O)c1c(C)c(C(=O)c2ccc(Cl)cc2Cl)n(C)c1C,19.4 mg/kg,3.38,14.9 mg/kg,50.6 mg/kg,> 500 mg/kg,–
Cl.Cn1cc(C(=O)CNC23C[C@H]4C[C@@H](C2)C[C@@H](C3)C4)cc1C(=O)c1ccccc1Cl,–,> 1.57,159 mg/kg,> 250 mg/kg,–,–
CCN(CC)CC(=O)c1cc(C(=O)c2ccc(OC)cc2)n(C)c1.Cl,–,1.37,33 mg/kg,45.1 mg/kg,–,–
